# Screening data: PubChem, several laboratories
# Most compounds without a hit are left out; they make up all but 5.8% or so of the library.
# 14-3-3 Bad PPI: disrupts binding of bovine 14-3-3 zeta to phospho-Bad peptide. 0.71% of 220,000 active. TR-FRET 14-3-3zeta/Dy647-pBad peptide displacement, 1 h. inhibition, % at 21.7 µM. P63103. AID 781;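 active = inhibition above about 70%, limit read from the data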;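 also: 0% = full 14-3-3 plus peptide FRET controls and 100% = background without 14-3-3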
# Target sequence (P63103 whole entry, looked up): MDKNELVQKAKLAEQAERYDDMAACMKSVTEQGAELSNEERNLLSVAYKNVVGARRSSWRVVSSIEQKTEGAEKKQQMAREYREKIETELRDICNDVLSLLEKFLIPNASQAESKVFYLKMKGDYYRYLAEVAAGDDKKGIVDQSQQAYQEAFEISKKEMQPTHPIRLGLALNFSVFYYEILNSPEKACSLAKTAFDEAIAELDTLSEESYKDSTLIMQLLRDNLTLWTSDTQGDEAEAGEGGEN
# NCF1 inh: blocks human p47phox regulatory protein of NADPH oxidases. p47phox/p22phox peptide binding, fluorescence polarization, 2 h. inhibition, % at 24.7 µM. 0.53% of 220,000 active. AID 1274;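 active = inhibition above about 30%, limit read from the data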;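 also: 0% = p47phox with labelled peptide and 100% = labelled peptide alone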
# Target sequence (P14598 whole entry, looked up): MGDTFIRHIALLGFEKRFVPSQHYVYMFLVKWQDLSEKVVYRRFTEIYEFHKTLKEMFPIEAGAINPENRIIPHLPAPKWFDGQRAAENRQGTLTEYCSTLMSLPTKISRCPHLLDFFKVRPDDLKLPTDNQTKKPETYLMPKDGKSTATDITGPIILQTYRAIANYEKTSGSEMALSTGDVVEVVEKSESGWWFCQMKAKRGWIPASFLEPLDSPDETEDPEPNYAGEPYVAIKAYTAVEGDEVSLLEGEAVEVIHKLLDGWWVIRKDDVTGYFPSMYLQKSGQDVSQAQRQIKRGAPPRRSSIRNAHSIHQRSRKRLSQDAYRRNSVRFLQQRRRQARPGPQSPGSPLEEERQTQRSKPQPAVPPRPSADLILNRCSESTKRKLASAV
# WT yeast gro inh: growth inhibition of WT yeast, mitochondrial fusion screen. inhibition, % at 10 µM. 2.1% of 190,000 active. AID 1362. mitochondrial fusion phenotypic screen, WT strain; in the data active = inhibition above about 58%; tested in S. cerevisiae
# ROMK mod: human ROMK K+ channel modulation, primary screen | 2% of 130,000 active | P48048 | B-score at 10 µM | Tet-inducible ROMK, thallium flux fluorescence; actives lie on both sides;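 active = signal ratio slope over the read window, or its plate-corrected B-score, at least 3 SD from the plate mean, either direction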;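 also: B-score of the F/F0 ratio slope over 7 to 12 s after thallium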
# RBBP9 inh: inhibitors of human serine hydrolase RBBP9; inhibition, % at 7.94 µM; 0.2% of 220,000 active; recombinant RBBP9, FP-Rh probe fluorescence polarization; O75884;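 active = inhibition above the campaign mean of all tested compounds plus 3 SD, cut at about 14% in these data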;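 also: plate controls were DMSO wells with RBBP9 for no effect and wells lacking RBBP9 protein for full effect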
#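 Controls: DMSO-treated enzyme wells and wells lacking RBBP9 | Material: RBBP9 protein | Technique: Fluorescence polarization | Replication: Single well per compound, no replicates | Buffer or medium: Tris-NaCl-Pluronic buffer, pH 8.0 | Timing: 30 min compound preincubation, 45 min probe labeling, 25 °C | Read-out basis: Percent inhibition from mP, scaled between DMSO and no-protein wells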
# Cl transport mod: modulates chloride dependent transport by human KCC2. Q9H2X9. KCC2 cells, thallium flux FluoZin-2 fluorescence. B-score of Tl+ flux slope (higher = more flux/activation; lower = inhibition) at 10 µM. 2.2% of 190,000 active. AID 1456;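 active = thallium flux slope and its plate-corrected score both differing from the plate sample mean at a set confidence after two filtering rounds, in either direction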;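 also: slope of fluorescence scaled to starting intensity during 10 to 20 s after thallium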
# KCC2 secondary: KCC2 (human) modulation, secondary assay; shares compounds with Cl transport mod; HEK293-KCC2, thallium flux, FluoZin2 fluorescence; hits give high values; normalised thallium flux (F/F0 slope) at 10 µM; 15% of 3,700 active; AID 1713;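 active = thallium flux slope above the same plate's solvent-only control mean plus 3 SD; inconclusive = the two replicate wells disagree; inactive = no significant difference from solvent-only control wells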
# KCC2 bumet counter: thallium flux despite bumetanide block in KCC2 cells, secondary assay 3; shares compounds with Cl transport mod; HEK293-KCC2 + bumetanide/ouabain, thallium flux FluoZin2; hits give high values; normalized thallium flux at 10 µM; 49% of 3,700 active; AID 1714;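 active = thallium entry rate above the same plate's blocked-transporter control wells by more than 3 SD; inconclusive = the two repeat wells disagree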;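 also: raw slope of fluorescence over initial fluorescence between 10 and 20 s after thallium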
# KCC2 secondary2: KCC2 (human) modulation, second secondary assay. normalized thallium flux at 10 µM. AID 1715. HEK293-KCC2, thallium flux FluoZin2 fluorescence; actives lie on both sides; F/F0 rise rate, 10–20 s post-thallium. 23% of 3,700 active. shares compounds with Cl transport mod;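 active = thallium flux slope more than 3 SD above or below the plate's solvent-only control mean, mostly below; inconclusive = the two repeat wells disagreed; inactive = no significant shift from solvent-only controls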;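 also: raw slope with 0.1% DMSO as baseline and bumetanide as block control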
# HEK293 Tl flux: counter-screen for KCC2 modulators: effect in parental HEK293 cells. shares compounds with Cl transport mod. thallium flux rate (normalised fluorescence) at 10 µM. 46% of 3,700 active. thallium flux FluoZin2, ouabain; baseline-ratio fluorescence slope, 10–20 s after thallium. AID 1716;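 active = thallium flux rate significantly above the same plate's solvent-only control wells, beyond their mean plus 3 SD; inconclusive = the two replicate wells gave conflicting results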
# KCC2 ouabain: confirmation of human KCC2 modulators with ouabain. shares compounds with Cl transport mod. HEK293-KCC2, thallium flux FluoZin2 fluorescence; bidirectional: low = inhibitor, high = activator. raw Tl+ flux slope (below DMSO = inhibition, above = activation) at 10 µM. 48% of 3,700 active. AID 1717;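 active = thallium flux slope beyond 3 SD from same-plate DMSO control mean in most replicates, usually higher, sometimes lower; inconclusive = repeat tests gave conflicting results; inactive = no significant difference from controls in most replicates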;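 also: slope of initial-normalized fluorescence between seconds 10 and 20 after thallium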
# HEK293 Tl flux2: counter-screen for KCC2 modulators: effect in parental HEK293 cells; shares compounds with Cl transport mod; thallium flux FluoZin-2 fluorescence slope; thallium flux slope at 10 µM; 33% of 3,700 active; AID 1718;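 active = thallium flux slope above the same plate's solvent-control mean plus 3 SD in both duplicate wells; inconclusive = duplicate wells that disagreed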;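 also: run without ouabain in cells lacking the KCC2 cotransporter; slope of fluorescence scaled to its starting value between 10 and 20 s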
# Active calls of the source: *; ? = inconclusive; · = no result shown.
SMILES,14-3-3 Bad PPI,NCF1 inh,WT yeast gro inh,ROMK mod,RBBP9 inh,Cl transport mod,KCC2 secondary,KCC2 bumet counter,KCC2 secondary2,HEK293 Tl flux,KCC2 ouabain,HEK293 Tl flux2
O=C(CN1CCN(C(c2ccccc2)c2ccccc2)CC1)NC(=O)NCc1ccco1,-7,-5,4,-0.4,-8,·,·,·,·,·,·,·
O=C(N/N=C/c1ccc([N+](=O)[O-])s1)c1ccccc1,0,-2,52,-0.43,-13,6.4*,0.011,0.017*,0.035,?,0.028*,?
O=C(O)c1cccc(-n2cccc2C=C2C(=O)c3ccccc3C2=O)c1,1,-53,0,0.47,2,-0.69,·,·,·,·,·,·
COc1ccc(CN(C(=O)c2ccc(-c3ccccc3)[nH]2)C(C(=O)NCC2CCCO2)c2ccc(C)o2)cc1 (stereo unspecified),63,-20,39,·,-5,·,0.006,0.0052,0.025*,0.0075,?,0.0099
Cc1ccc(N2C(=O)C(F)(F)C2c2ccccc2)cc1 (stereo unspecified),8,-7,9,·,-8,0.89,·,·,·,·,·,·
COc1ccc(C(=O)Nc2ccc3oc(-c4cccnc4)nc3c2)cc1OC,-9,12,-10,-1,-5,-0.58,·,·,·,·,·,·
COc1ccccc1S(=O)(=O)Cc1ccc(C(=O)N2CCN(c3ccccn3)CC2)o1,-12,-12,5,·,-4,-0.43,·,·,·,·,·,·
Cc1cc(C)n(C2=NS(=O)(=O)c3ccccc32)n1,62,-3,0,·,1,-0.38,·,·,·,·,·,·
C=CCNS(=O)(=O)c1cc(S(=O)(=O)NCC=C)c(OC)cc1OC,-6,-2,-5,0.15,5,-0.071,·,·,·,·,·,·
CC(C)(C)NC(=O)c1cccc(NC(=O)c2ccco2)c1,-5,-5,-7,0.12,-5,-0.76,·,·,·,·,·,·
O=c1c2ccccc2[nH]c(=S)n1Cc1ccc2c(c1)OCO2,-9,-4,-13,1.1,-6,10*,?,0.012*,0.031,0.0098*,0.019,0.013*
CCn1nnc(NC(=S)NC(=O)c2ccc(-c3cccc(Cl)c3)o2)n1,-21,-38,·,·,-9,67*,?,0.085*,0.065*,0.057*,0.066*,0.054*
CCCCC(=O)Nc1ccc(C(=O)NNC(=S)NC(=O)c2ccco2)cc1,-22,-9,-25,-1,-5,7.2*,0.011,0.031*,0.034,?,0.03*,?
Cc1cc(C)n(-c2nc(SCCN(C)C)c3c4c(sc3n2)CCCC4)n1,-1,-12,-7,·,-9,6.2*,0.0072,0.02*,0.037,0.014*,0.025*,0.016*
Oc1[nH]c2ccc(Br)cc2c1N=NC(=S)NCC1CCCO1 (stereo unspecified),-2,-10,·,0.38,5,35*,0.014*,0.048*,0.034,?,0.036*,0.018*
CCC(CC)c1ncc[nH]1,-1,-10,·,·,-2,-0.078,·,·,·,·,·,·
O=C(CN1CCN(S(=O)(=O)c2ccccc2)CC1)Nc1ccc2c(c1)CCC2,7,-11,-10,-0.28,0,6.2*,0.0065,0.0048,?,0.0076,0.017,0.011
CCOC(=S)N/C(=N\S(=O)(=O)c1ccc(C)cc1)c1ccccc1,5,-9,-10,·,2,·,?,0.015*,0.04,?,0.028*,0.011
Cc1ccc(NC(=O)CCCSc2ccccc2)cc1S(=O)(=O)N1CCOCC1,-1,-16,5,-1.7,-5,-3*,0.018,0.0044,?,0.0068,0.016,0.01
COc1ccc(-c2cc(C)nc(SCc3cccc(C(=O)O)c3)n2)cc1,-8,-1,4,0.015,-4,-4.8*,0.011,0.013*,0.034,0.009*,0.023,?
COC(=O)C1=C(C)NC(=S)NC1c1ccc(-c2cc(Cl)ccc2Cl)o1 (stereo unspecified),-11,-36,·,·,-7,-0.24,·,·,·,·,·,·
O=C(c1ccco1)N1CCN(CCCCOc2cccc3ccccc23)CC1,15,-13,39,-0.22,0,-0.68,·,·,·,·,·,·
O=C(Nc1nc2ccc(S(=O)(=O)N3CCCCC3)cc2s1)c1ccncc1,7,-20,-3,·,-9,-6.2*,0.0068,0.0048,0.032,0.0071,0.02,0.0098
O=C(Cn1nc2ccccc2n1)N/N=C/c1cc(Cl)cc([N+](=O)[O-])c1O,17,4,16,2,-10,-5.3*,0.0071,?,0.025*,0.0071,?,0.011
CCc1ccccc1N1CC23C=CC(O2)C(C(=O)OC)C3C1=O (stereo unspecified),-2,-6,17,·,-3,·,·,·,·,·,·,·
SMILES,14-3-3 Bad PPI,NCF1 inh,WT yeast gro inh,ROMK mod,RBBP9 inh,Cl transport mod,KCC2 secondary,KCC2 bumet counter,KCC2 secondary2,HEK293 Tl flux,KCC2 ouabain,HEK293 Tl flux2
OCc1ccccc1CNCc1ccccc1,20,-6,18,-0.43,-6,·,0.0097,0.0051,0.035,0.0079,0.019,0.011
CS(=O)(=O)N1CCC(Oc2ccccc2C(=O)NCCCc2cccnc2)CC1,15,2,20,-1.1,-3,-0.053,·,·,·,·,·,·
C/C(=N\NC(=O)C1CC1)c1ccccc1O,-12,7,-1,-0.33,1,-0.41,·,·,·,·,·,·
CC(=O)Nc1ccc(Cc2ccc3[nH]c(=O)cc(C)c3c2)cc1,0,4,·,·,5,-1.2,·,·,·,·,·,·
COc1ccc(/C(O)=C/Sc2nnc(Cc3ccccc3)o2)cc1,-9,-6,18,-2.2,6,-4.9*,0.0063,0.0053,0.025*,0.0065,0.013*,?
COc1ccc(/C=C/C(=O)NC(=S)NNC(=O)c2c(-c3ccccc3)noc2C)cc1,-3,-21,-26,-0.71,-12,7.1*,0.013*,0.037*,0.033,0.018*,?,0.012*
OC1(C(F)(F)F)CC(c2ccc3ccccc3c2)=NO1 (stereo unspecified),0,0,·,·,-8,-2,·,·,·,·,·,·
CCOC(=O)N/N=C(/C)c1cccc(-n2cnnn2)c1,-11,3,6,0.37,-9,-0.012,·,·,·,·,·,·
